Key:
[1] = folding enthalpy; higher = less favourable; fluorescence melt of hairpins on a sequencing array, two-state fit; conditions: sodium 0.088 M
In short: (§1)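 Melting temperature and folding enthalpy were obtained by bootstrapped two-state fitting. Fits used Cy3 fluorescence of library hairpins with annealed Cy3 and quencher oligos on a sequenced MiSeq flow cell, imaged in 50 mM Na-HEPES pH 8.0, 25 mM NaCl in 2.5 °C steps up to 60 °C and normalised to pre-quench Cy3 and control constructs. Four replicates were combined by inverse-variance weighting, and fitted temperatures were raised by 9.35 °C to match UV melts.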

[2] = melting temperature; fluorescence melt of hairpins on a sequencing array, two-state fit, raised by 9.35 °C to match UV melts; conditions: sodium 0.088 M
In short: as §1

| Sequence | folding enthalpy [1] [kcal/mol] | Tm [2] [°C] |
| --- | --- | --- |
| GCCATCGAAAGATTAGGC ((((((....)))..))) | -30.7 | 43.4 |
| GCCATGAAAATGGC (((((....))))) | -28.1 | 60.6 |
| GCCATGCGAAAGCAAAGC ((..(((....)))..)) | -11.5 | 32.2 |
| GCCATGCGAAAGCAGAGC ((..(((....)))..)) | -17.9 | 44.6 |
| GCCATGCGAAAGCATAGC ((.((((....)))).)) | -17 | 51.6 |
| GCCATGCGAAAGCCAGGC (((..((....))..))) | -21 | 55.4 |
| GCCATGCGAAAGCCTGGC ((((.((....)).)))) | -31.2 | 62.8 |
| GCCATGCGAAAGCCTTGC ((.(.((....)).).)) | -10 | 26.6 |
| GCCATGCGAAAGCGTCGC ((.(.((....)).).)) | -12.7 | 48 |
| GCCATGGCGAAAGCCGGC (((..(((....)))))) | -16.2 | 62 |
| GCCATTCGAAAGAAAGGC (((.(((....))).))) | -37 | 49.3 |
| GCCATTGCGAAAGCAGGC (((..(((....)))))) | -19.1 | 51.4 |
| GCCATTGGAAACAATAGC ((.((((....)))).)) | -13.7 | 33.1 |
| GCCATTGGAAACGATGGC (((((.(....).))))) | -45.8 | 54.1 |
| GCCCAACCGAAAGGTGGC (((..(((....)))))) | -18.8 | 51.6 |
| GCCCAACGAAAGTTGGC (((.(((....)))))) | -12.8 | 57.1 |
| GCCCAAGGAAACCTGGGC (((((.(....).))))) | -43.8 | 54.1 |
| GCCCAATCGAAAGATGGC (((..(((....)))))) | -24.9 | 43.3 |
| GCCCACGAAAGTGATGGC ((((((....)))..))) | -29.4 | 50.6 |
| GCCCACGAAAGTGCGGGC ((((((....)))..))) | -28.4 | 55 |
| GCCCACGAAAGTGTGGC ((((((....))).))) | -30.2 | 62.4 |
| GCCCACGAAAGTGTGGGC ((((((....)))..))) | -31.5 | 68 |
| GCCCACGAAAGTGTTGGC ((((((....)))..))) | -20.4 | 49 |

| Sequence | folding enthalpy [1] [kcal/mol] | Tm [2] [°C] |
| --- | --- | --- |
| GCCCACGGAAACATGGGC (((((.(....).))))) | -30.8 | 50.7 |
| GCCCACGGAAACGTGAGC ((.((((....)))).)) | -27.2 | 50.9 |
| GCCCAGAAATGGGC (((((....))))) | -33.9 | 63.1 |
| GCCCAGACGAAAGTCGGC (((..(((....)))))) | -15.7 | 49.6 |
| GCCCAGCGAAAGCAGCGC ((.(.((....)).).)) | -13.9 | 46.5 |
| GCCCAGCGAAAGCGGTGC ((.(.((....)).).)) | -15.8 | 53.1 |
| GCCCAGCGAAAGCTAAGC ((..(((....)))..)) | -9.29 | 27.7 |
| GCCCAGCGAAAGCTAGGC (((.(((....))).))) | -42.3 | 54.1 |
| GCCCAGCGAAAGCTGTGC ((.((((....)))).)) | -16 | 61 |
| GCCCAGCGAAAGCTTGGC (((.(((....))).))) | -53 | 54.9 |
| GCCCAGGGAAACCTAGGC (((.(((....))).))) | -21.5 | 43.2 |
| GCCCAGTCGAAAGACGGC (((..(((....)))))) | -13.4 | 49.3 |
| GCCCATACGAAAGTAGGC (((..(((....)))))) | -20.8 | 41.5 |
| GCCCCAACGAAAGTTGGC (((..(((....)))))) | -5.86 | 38.7 |
| GCCCCAGGAAACCGGGGC (((((.(....).))))) | -41.2 | 59.3 |
| GCCCCCGAAAGGGAGGC ((((((....))).))) | -29.7 | 68.7 |
| GCCCCCGAAAGGGATGGC ((((((....)))..))) | -24.1 | 52.1 |
| GCCCCGCGAAAGCAGTGC ((.(.((....)).).)) | -11.8 | 34 |
| GCCCCGCGAAAGCGAAGC ((..(((....)))..)) | -8.06 | 39.2 |
| GCCCCGCGAAAGCGTAGC ((..(((....)))..)) | -9.13 | 35.8 |
| GCCCCGCGAAAGCGTCGC ((..(((....)))..)) | -8.15 | 28.8 |
| GCCCCGCGAAAGCGTGGC (((.(((....))).))) | -25.4 | 67.4 |
| GCCCCGGGAAACCGAGGC (((.(((....))).))) | -29.5 | 54.1 |

Reference: the array DNA melting data of Ke et al. (doi:10.1101/2024.01.08.574731)
